Results on 31 sequences are retold here after the array DNA melting data of Ke et al. (doi:10.1101/2024.01.08.574731).

The nature of data set [1]: melting temperature; fluorescence melt of hairpins on a sequencing array, two-state fit, raised by 9.35 °C to match UV melts. The settings on record: sodium 0.088 M. The essentials:
(§1)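 Folding enthalpy and melting temperature come from bootstrapped two-state fits to Cy3 fluorescence of library hairpins carrying annealed Cy3 and quencher oligos on a sequenced MiSeq flow cell. Imaging was done in 50 mM Na-HEPES pH 8.0, 25 mM NaCl, stepping by 2.5 °C up to 60 °C, and signals were normalised to pre-quench Cy3 and to control constructs. Results of four replicates were combined by inverse variance, and fitted temperatures were raised by 9.35 °C to match UV melts.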

Data set [2] in a line: folding enthalpy; higher = less favourable; fluorescence melt of hairpins on a sequencing array, two-state fit. The conditions noted are these: sodium 0.088 M. Summed up: as §1

In the case of GATCTTGGAGAAGATC ((((((....)))))), in data set [1], the Tm was 43.9 °C. Moreover, in data set [2], the folding enthalpy is -29.8 kcal/mol.
In the same order, the values of GATCTTGGCGAAGATC ((((((....)))))) are 47 °C and -30.8 kcal/mol.
For the sequence GATCTTGGGAAGATC ((((((...)))))), in data set [1], the Tm is 39.7 °C. In addition, the folding enthalpy in data set [2] was -22.8 kcal/mol.
In the same order, the values of GATCTTGGGCAAGATC ((((((....)))))) are 46.7 °C and -37.4 kcal/mol.
Turning to GATCTTGGTAAAGATC ((((((....)))))), in data set [1], the Tm came out at 53.5 °C. Further, the folding enthalpy in data set [2] is -41.3 kcal/mol.
The corresponding values for GATCTTGTGCAAGATC ((((((....)))))) are 46.4 °C and -47 kcal/mol.
In the same order, the values of GATCTTGTTAAAGATC ((((((....)))))) are 53.7 °C and -37.3 kcal/mol.
GATCTTGTTAAGATC ((((((...)))))): the Tm in data set [1] was 45.8 °C. Moreover, the folding enthalpy in data set [2] was -30.1 kcal/mol.
In the same order, the values of GATCTTTAAGAAGATC ((((((....)))))) are 41.5 °C and -34.9 kcal/mol.
Consider GATCTTTATGAAGATC ((((((....)))))), for which the Tm in data set [1] was 44.9 °C. Besides, the folding enthalpy in data set [2] was -36.5 kcal/mol.
The corresponding values for GATCTTTCAGAAGATC ((((((....)))))) are 44.3 °C and -34.1 kcal/mol.
Regarding GATCTTTCGAAAGATC ((((((....)))))), the Tm in data set [1] worked out at 49.3 °C. For the same sequence, the folding enthalpy in data set [2] was -40.8 kcal/mol.
For GATCTTTGGAAAGATC ((((((....)))))), in data set [1], the Tm came out at 42.7 °C. Further, the folding enthalpy in data set [2] is -31.5 kcal/mol.
The corresponding values for GATCTTTGTCAAGATC ((((((....)))))) are 39.9 °C and -33 kcal/mol.
The corresponding values for GATCTTTTGGAAGATC ((((((....)))))) are 44.3 °C and -34.1 kcal/mol.
Turning to GATGAACCGAAAGGTATC (((..(((....)))))), in data set [1], the Tm was determined as 28.8 °C. The folding enthalpy in data set [2] is -12.9 kcal/mol.
In the same order, the values of GATGAAGGAAACTTCATC (((((((....))))))) are 53.5 °C and -40.9 kcal/mol.
In the same order, the values of GATGAAGGAAACTTCGTC ((.((((....)))).)) are 42.4 °C and -27 kcal/mol.
With GATGACGAAAGTCCATC ((((((....))).))), the Tm in data set [1] was determined as 41.5 °C. Moreover, the folding enthalpy in data set [2] is -17.2 kcal/mol.
With GATGACGAAAGTCGCATC ((((((....)))..))), the Tm in data set [1] is 30.8 °C. Moreover, in data set [2], the folding enthalpy is -11.1 kcal/mol.
In the same order, the values of GATGAGACGAAAGTCATC (((..(((....)))))) are 35.9 °C and -13.4 kcal/mol.
Consider GATGAGCGAAAGCTAATC (((.(((....))).))), for which the Tm in data set [1] was determined as 46.6 °C. The folding enthalpy in data set [2] was -24.9 kcal/mol.
With GATGAGGGAAACCCCATC ((((.((....)).)))), the Tm in data set [1] came out at 41.2 °C. The folding enthalpy in data set [2] was -31.4 kcal/mol.
The corresponding values for GATGAGGGAAACTTCATC (((((.(....).))))) are 37.1 °C and -25 kcal/mol.
The corresponding values for GATGATGGAAACATCACC (.(((((....))))).) are 37.3 °C and -16.3 kcal/mol.
The corresponding values for GATGCACCGAAAGGTATC (((..(((....)))))) are 29 °C and -9.42 kcal/mol.
On to GATGCAGGAAACCGCATC (((((.(....).))))), for which the Tm in data set [1] is 49.9 °C. Besides, the folding enthalpy in data set [2] is -33.5 kcal/mol.
The corresponding values for GATGCAGGAAACTGCACC (.(((((....))))).) are 40.5 °C and -12.7 kcal/mol.
Take GATGCCCGAAAGGGAATC (((.(((....))).))): in data set [1], the Tm turned out to be 53.9 °C. Besides, the folding enthalpy in data set [2] was -37.9 kcal/mol.
The corresponding values for GATGCCCGAAAGGGATC (((.(((....)))))) are 45 °C and -17.4 kcal/mol.
As for GATGCCGAAAGGCGAATC ((((((....)))..))), the Tm in data set [1] came out at 36.9 °C. Moreover, the folding enthalpy in data set [2] is -9.65 kcal/mol.
